Source: PMC9730744 (ACS Omega, 2022)
Marks after values point to notes of the source that are not given here.

Legend:
[1] = tested on: rat synovial cells; assay: LDH activity assay of synovial cells in vitro; assay type: cell-based; settings: for LDH activity ± SD: 1 μM, supernatant of rat synovial cells, 48 h; for LDH content in the supernatant / damage to synovial cells (in words): compared with the normal group
Outline: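 Log-phase rat synovial cells (2 × 10⁴/well) were cultured 48 h at 37 °C, 5% CO₂. They then received test compound at graded concentrations, methotrexate, or DMSO vehicle for 48 h. Plates were centrifuged 10 min, and supernatant LDH was assayed with a kit. Activity (U/L) = [(OD sample − OD control)/([…] − OD blank)] × 0.2 mM × 1000. Three independent experiments, each in triplicate.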

[2] = Acute toxicity test in mice; settings: both, mouse, in vivo, po
Outline: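 Single oral gavage of 0.4 mL test substance to SPF mice (18–22 g) after 1-week acclimatization at 22 ± 2 °C on a 12 h light/dark cycle. Mice were randomized into 10 groups, half male and half female, fasted 8 h before dosing and 2 h after. Mortality, death time and signs of poisoning were recorded over 14 days, and LD50 was taken as the acute toxicity measure.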

[3] = tested on: rat synovial cells; assay: Morphology of rat synovial cells in vitro; assay type: cell-based; settings: 1 μM, 48 h, Figure 3
Outline: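 Synovial cells at 70–80% confluence were detached with 0.25% trypsin and seeded at 5000 cells/well in 24-well plates. Groups received test compound (1 μM), methotrexate (1 μM) or DMSO, with an untreated normal group. After 48 h culture, morphology was examined by cell imaging analysis.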

[4] = tested on: TNF-α, IL-1β, and IL-6 in rat synovial cells; assay: Inflammatory cytokines in the rat synovial cell supernatant; assay type: cell-based; settings: 1 μM, LPS 1 μg·mL^–1, compared with the LPS group, p < 0.01
Outline: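 After 24 h they were stimulated with LPS (1 μg·mL⁻¹) for 24 h, then treated with test compound or methotrexate at 1 μM for 24 h. Supernatant was centrifuged at 3000 rpm for 15 min, and TNF-α, IL-1β and IL-6 were measured by ELISA. Three independent experiments, each in triplicate.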

[5] = tested on: CFA-induced arthritis in rats; assay: Complete Freund's adjuvant induced arthritis in rats; assay type: in vivo, rat; settings: for IL-6 content in serum after treatment / TNF-α content in serum after treatment: high dose (100 mg·kg^–1·d^–1) and low dose (50 mg·kg^–1·d^–1); for IL-6 content in serum after treatment: Figure 4c; for TNF-α content in serum after treatment: Figure 4d; for change of paw volume before and after treatment: oral
Outline: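 SPF adult rats (200 ± 20 g) were acclimatized 2 weeks at 22 ± 3 °C and 40–70% humidity. Arthritis was induced with 0.1 mL CFA injected 2 cm from the tail root; the normal group received saline. From day 14 after induction, rats were dosed orally at 50 or 100 mg·kg⁻¹·d⁻¹ daily for 14 days. Paw volume was measured by toe volume meter before induction and on dosing days 1 and 14.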

[6] = tested on: TLR4, MyD88, NF-κB, and IκB in rat synovial cells; assay: TLR4/NF-κB signaling pathway protein expression in rat synovial cells; assay type: cell-based; settings: 1 μM, LPS 1 μg·mL^–1, compared with the LPS group, p < 0.01
Outline: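 Synovial cells (5000/well) were cultured 24 h, stimulated with LPS (1 μg·mL⁻¹) for 24 h, then treated with test compound at 1 μM for 24 h. Cells were fixed in 4% fixative for 45 min, permeabilized with 0.25% Triton for 15 min and blocked with 5% BSA for 10 min. Rabbit anti-rat primaries (1:100 or 1:200) were applied overnight at 4 °C, then FITC goat anti-rabbit (1:400, 30 min, 37 °C) and DAPI (1:800). Read-out was mean fluorescence intensity.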

[7] = tested on: rat synovial cells; settings: read-out: IC50, growth of synovial cells; cited from earlier work
[8] = 50 mg·kg^–1·d^–1 for 14 days, Figure 4a

O=C1C=C2CC[C@@H](C(=O)O)CC2C(=O)C1 (stereo partly drawn) [Compound 21]
LDH activity ± SD [1]: 297.79 ± 49.6 U/L | LDH content in the supernatant / damage to synovial cells (in words) [1]: little damage to synovial cells

CCOC(=O)[C@@H]1CCC2=CC(=O)CC(=O)C2C1 (stereo partly drawn) [Compound 23]
LD50 at 14 days [2]: 2307 ± 7.37 mg/kg | LDH activity ± SD [1]: 342.78 ± 22.74 ^c U/L | LDH content in the supernatant / damage to synovial cells (in words) [1]: little damage to synovial cells | morphology of rat synovial cells [3]: significant concentration dependence on synovial cell injury

O=C1C=C2CC[C@@H](C3CCC(=O)CC3)CC2C(=O)C1 (stereo partly drawn) [Compound 28, (7R)-7-(4-oxocyclohexyl)-6,7,8,8a-tetrahydronaphthalene-1, 3 (2H, 5H)-dione]
LDH activity ± SD [1]: 375.29 ± 17.87 ^c U/L | LDH content in the supernatant / damage to synovial cells (in words) [1]: little damage to synovial cells | morphology of rat synovial cells [3]: significant concentration dependence on synovial cell injury

O=C1C=C2CC[C@@H](O)CC2C(=O)C1 (stereo partly drawn) [Compound 32, (7R)-7-hydroxy-6,7,8,8a-tetrahydronaphthalene-1, 3 (2H, 5H)-dione]
LD50 at 14 days [2]: 2658 ± 9.06 mg/kg | content of IL-1β in the supernatant [4]: significantly decreased | content of IL-6 in the supernatant [4]: significantly decreased | content of TNF-α in the supernatant [4]: significantly decreased | IL-6 content in serum after treatment [5]: basically at a low level | TNF-α content in serum after treatment [5]: decreased | change of paw volume before and after treatment [5, 8]: little change | change of paw volume before and after treatment ([5]; 100 mg·kg^–1·d^–1 for 14 days, Figure 4b): hardly changed | LDH activity ± SD [1]: 307.02 ± 30.86 ^c U/L | LDH content in the supernatant / damage to synovial cells (in words) [1]: little damage to synovial cells | morphology of rat synovial cells [3]: significant concentration dependence on synovial cell injury | expression of MyD88 [6]: significantly downregulated | expression of NF-κB [6]: significantly downregulated | expression of TLR4 [6]: significantly downregulated | expression of the IκB protein [6]: significantly upregulated

CC(=O)N[C@@H]1CCC2=CC(=O)CC(=O)C2C1 (stereo partly drawn) [Compound 33]
LDH activity ± SD [1]: 264.24 ± 27.71 U/L | LDH content in the supernatant / damage to synovial cells (in words) [1]: little damage to synovial cells

O=C1C=C2CCC(F)(F)CC2C(=O)C1 (stereo not drawn) [Compound 36, 7,7-difluoro-6,7,8,8a-tetrahydronaphthalene-1,3 (2H, 5H)-dione]
LD50 at 14 days [2]: 2709 ± 8.63 mg/kg | LDH activity ± SD [1]: 292.07 ± 31.56 U/L | LDH content in the supernatant / damage to synovial cells (in words) [1]: little damage to synovial cells | morphology of rat synovial cells [3]: significant concentration dependence on synovial cell injury

CC(C)[C@H]1CC[C@]2(C)C(=O)CCC(=O)C=C12 [Dysodensiol K]
IC50 [7]: 11.8 ± 0.23 µM

CN(Cc1cnc2nc(N)nc(N)c2n1)c1ccc(C(=O)N[C@@H](CCC(=O)O)C(=O)O)cc1 [methotrexate, reference compound]
LD50 at 14 days [2]: 1368 ± 5.34 mg/kg | content of IL-1β in the supernatant [4]: significantly decreased | content of IL-6 in the supernatant [4]: significantly decreased | content of TNF-α in the supernatant [4]: significantly decreased | IL-6 content in serum after treatment [5]: basically at a low level | TNF-α content in serum after treatment [5]: decreased | change of paw volume before and after treatment [5, 8]: significant volume change | LDH activity ± SD [1]: 438.75 ± 11.50 ^c U/L | LDH content in the supernatant / damage to synovial cells (in words) [1]: significantly increased | morphology of rat synovial cells [3]: significantly damaged | expression of MyD88 [6]: significantly downregulated | expression of NF-κB [6]: significantly downregulated | expression of TLR4 [6]: significantly downregulated | expression of the IκB protein [6]: significantly upregulated
